The target of assay [1] is T1, 5-hydroxytryptamine receptor 1A (Homo sapiens) (UniProt P08908).
T1 sequence (whole entry): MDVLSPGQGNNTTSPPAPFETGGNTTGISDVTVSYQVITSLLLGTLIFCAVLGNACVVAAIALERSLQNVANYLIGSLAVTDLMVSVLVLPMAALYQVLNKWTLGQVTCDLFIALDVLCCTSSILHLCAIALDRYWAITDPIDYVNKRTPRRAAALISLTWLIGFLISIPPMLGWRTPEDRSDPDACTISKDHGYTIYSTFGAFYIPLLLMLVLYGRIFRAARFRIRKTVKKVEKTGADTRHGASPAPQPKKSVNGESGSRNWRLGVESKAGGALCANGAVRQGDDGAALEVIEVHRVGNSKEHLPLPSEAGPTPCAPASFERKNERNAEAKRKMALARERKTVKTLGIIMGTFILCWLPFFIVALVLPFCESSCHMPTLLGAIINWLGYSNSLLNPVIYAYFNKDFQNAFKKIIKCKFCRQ
Put plainly: Eudisimic ratio(ER) is the antilog of the difference between the pKb and pD2 values against 5-hydroxytryptamine 1A receptor. Format: functional. The gist of the method:
(§1)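 Eudismic ratio is the antilog of the difference between the pKb (functional α1 tissue assays) or pD2 (5-HT1A [35S]GTPγS stimulation) of the eutomer and that of its distomer.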

The target in assay [2] is T2, Alpha-1A adrenergic receptor (Rattus norvegicus) (UniProt P43140).
T2 sequence (whole entry): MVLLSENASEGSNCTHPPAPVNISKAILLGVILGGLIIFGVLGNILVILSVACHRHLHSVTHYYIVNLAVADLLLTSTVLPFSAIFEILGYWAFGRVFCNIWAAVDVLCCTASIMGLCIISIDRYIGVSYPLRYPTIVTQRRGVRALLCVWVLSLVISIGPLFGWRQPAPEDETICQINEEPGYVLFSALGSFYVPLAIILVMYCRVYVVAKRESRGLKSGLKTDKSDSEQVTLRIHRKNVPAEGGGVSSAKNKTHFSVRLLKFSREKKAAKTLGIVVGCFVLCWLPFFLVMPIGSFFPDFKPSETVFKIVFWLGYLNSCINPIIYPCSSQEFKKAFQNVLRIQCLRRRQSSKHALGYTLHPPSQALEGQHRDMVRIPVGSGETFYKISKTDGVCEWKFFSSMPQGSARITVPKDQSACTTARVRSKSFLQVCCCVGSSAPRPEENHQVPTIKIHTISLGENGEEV
Nature of the assay: Eudisimic ratio(ER) is the antilog of the defference between the pKb and pD2 values against Alpha-1A adrenergic receptor subtype. The gist of the method:
as §1

The target of assay [3] is T3, Alpha-1D adrenergic receptor (Rattus norvegicus) (UniProt P23944).
T3 sequence (whole entry): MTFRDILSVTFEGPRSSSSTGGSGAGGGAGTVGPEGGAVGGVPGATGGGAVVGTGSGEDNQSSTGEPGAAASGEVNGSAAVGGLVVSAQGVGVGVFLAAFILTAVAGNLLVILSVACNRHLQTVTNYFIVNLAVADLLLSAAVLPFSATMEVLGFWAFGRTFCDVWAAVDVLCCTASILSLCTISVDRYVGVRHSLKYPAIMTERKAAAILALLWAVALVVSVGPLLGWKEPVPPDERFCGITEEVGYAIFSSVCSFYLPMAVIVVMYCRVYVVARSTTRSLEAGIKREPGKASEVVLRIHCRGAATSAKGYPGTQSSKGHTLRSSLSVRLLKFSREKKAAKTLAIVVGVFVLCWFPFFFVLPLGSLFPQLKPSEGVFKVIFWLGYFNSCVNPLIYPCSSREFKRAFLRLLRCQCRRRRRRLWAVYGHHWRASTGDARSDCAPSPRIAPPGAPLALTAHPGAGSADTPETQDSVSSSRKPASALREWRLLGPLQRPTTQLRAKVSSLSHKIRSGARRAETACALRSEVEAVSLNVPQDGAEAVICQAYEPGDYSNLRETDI
Nature of the assay: Eudisimic ratio(ER) is the antilog of the defference between the pKb and pD2 values against Alpha-1D adrenergic receptor subtype. Format: functional. Put shortly: as §1

Assay [4] addresses T2, Alpha-1A adrenergic receptor (Rattus norvegicus). Nature of the assay: Eudisimic ratio(ER) is the antilog of the defference between the pKb and pD2 values against Alpha-1A adrenergic receptor. The gist of the method:
as §1

Assay [5] has as its target T4, Alpha-1B adrenergic receptor (Homo sapiens, UniProt P35368).
T4 sequence (P35368 whole entry): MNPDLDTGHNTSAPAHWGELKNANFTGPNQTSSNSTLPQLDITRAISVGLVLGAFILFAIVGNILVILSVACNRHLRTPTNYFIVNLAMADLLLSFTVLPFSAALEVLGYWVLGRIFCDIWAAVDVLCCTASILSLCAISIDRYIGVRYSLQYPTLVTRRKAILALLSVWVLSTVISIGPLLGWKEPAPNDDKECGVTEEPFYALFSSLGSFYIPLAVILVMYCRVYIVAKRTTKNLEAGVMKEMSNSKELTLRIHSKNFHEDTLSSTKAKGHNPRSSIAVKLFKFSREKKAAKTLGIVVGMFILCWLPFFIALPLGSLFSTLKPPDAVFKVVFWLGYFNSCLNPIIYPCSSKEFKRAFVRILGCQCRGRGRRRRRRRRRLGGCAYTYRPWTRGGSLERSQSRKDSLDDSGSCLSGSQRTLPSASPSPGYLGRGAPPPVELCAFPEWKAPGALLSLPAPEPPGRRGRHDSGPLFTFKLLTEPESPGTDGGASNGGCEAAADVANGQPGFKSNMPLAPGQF
Put plainly: Ability to displace [3H]prazosin from human cloned Alpha-1B adrenergic receptor. Put shortly:
(§2)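 Competition binding at cloned human α1 subtypes stably expressed in CHO cells: membranes (30 μg protein) incubated 30 min at 25 °C in 50 mM Tris-HCl pH 7.4 with 0.1–0.4 nM [3H]prazosin and competitor (1 pM–10 μM). Nonspecific binding with 10 μM phentolamine; filtration and scintillation counting. Ki by Cheng–Prusoff; 2–3 experiments in triplicate.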

Assay [6] deals with T5, Alpha-1D adrenergic receptor (Homo sapiens, UniProt P25100).
T5 sequence (P25100 whole entry): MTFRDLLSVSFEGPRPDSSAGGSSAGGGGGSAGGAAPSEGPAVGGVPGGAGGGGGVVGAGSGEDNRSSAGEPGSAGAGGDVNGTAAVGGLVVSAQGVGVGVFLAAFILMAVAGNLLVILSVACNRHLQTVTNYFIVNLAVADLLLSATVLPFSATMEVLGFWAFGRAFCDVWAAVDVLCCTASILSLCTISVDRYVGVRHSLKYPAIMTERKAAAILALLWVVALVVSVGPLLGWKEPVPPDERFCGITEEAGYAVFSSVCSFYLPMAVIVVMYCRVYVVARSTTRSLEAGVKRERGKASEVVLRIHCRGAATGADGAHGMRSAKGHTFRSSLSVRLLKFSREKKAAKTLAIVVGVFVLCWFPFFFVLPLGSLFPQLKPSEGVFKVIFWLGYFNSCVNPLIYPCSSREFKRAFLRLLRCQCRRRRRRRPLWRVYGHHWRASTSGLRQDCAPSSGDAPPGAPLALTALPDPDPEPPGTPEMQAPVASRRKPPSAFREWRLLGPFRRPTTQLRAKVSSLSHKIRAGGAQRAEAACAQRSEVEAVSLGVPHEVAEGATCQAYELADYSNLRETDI
Nature of the assay: Ability to displace [3H]prazosin from human cloned Alpha-1D adrenergic receptor. The gist of the method: as §2

In assay [7] the target is T3, Alpha-1D adrenergic receptor (Rattus norvegicus). Nature of the assay: Eudisimic ratio(ER) is the antilog of the defference between the pKb and pD2 values against alpha-1D-adrenoceptor subtype. The class given is functional. Put shortly: as §1

A word on the Ki: it is the dissociation constant of the complex between target and ligand, obtained from inhibition or displacement.

As for `O[C@H]1[C@@H](NC[C@H]2COc3ccccc3O2)CC[C@@H]1Oc1ccccc1`, the ER turned out to be 27 in assay [1], 3 in assay [2] and 7 in assay [3].
Turning to `O[C@@H]1[C@H](NC[C@H]2COc3ccccc3O2)CC[C@H]1Oc1ccccc1`, the ER in assay [4] is over 35; in assay [7], 33. Besides, the Ki in assay [5] was 46.8 nM; in assay [6], 7.94 nM.

Source of the values: ChEMBL document CHEMBL1132183 (J Med Chem, 1999).
